Calls of active or inactive are those of the source. The calls are words filed in the database; no cut-off is given here.
Columns and labels:
MDA-MB-231 [1] = assay: Displacement of N,N'-ethylenebis(iodoacetamide) from colchicine-binding site of beta-tubulin in human MDA-MB-231 cells at 1000 times IC50 preincubated for after 2 hrs before N,N'-ethylenebis(iodoacetamide) addition measured after 1.5 hrs by chemiluminescence assay; format: cell-based
Procedure, shortened: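 EBI (100 μM final) added for 1.5 h at 37 °C; controls received 0.5% DMSO. Lysates (20 μg protein) run on 10% SDS-PAGE and blotted with anti-β-tubulin (TUB 2.1). β-tubulin–EBI adduct band detected by ECL.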

M21 [2] = assay: Disruption of cytoskeleton microtubule structure of human M21 cells at 5 times IC50 after 16 hrs by indirect immunofluorescence assay; format: functional, cell-based
Procedure, shortened: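 Fixed in 3.7% formaldehyde, permeabilized with saponin, and stained with anti-β-tubulin (TUB 2.1), Alexa-488 secondary and DAPI. Microtubule structure scored by fluorescence microscopy.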

M21 [3] = assay: Cell cycle arrest in human M21 cells assessed as accumulation at G2/M phase at 5 times IC50 after 24 hrs using propidium iodide staining by flow cytometric analysis (reference value: 9%); format: functional
HT-29 = assay: Antiproliferative activity against human HT-29 cells after 48 hrs by sulforhodamine B assay; format: functional, cell-based; conditions: HT-29, 48 h
M21 [4] = assay: Cell cycle arrest in human M21 cells assessed as accumulation at G0/G1 phase at 5 times IC50 after 24 hrs using propidium iodide staining by flow cytometric analysis (reference value: 61%); format: functional
HT-1080 [5] = assay: Antivasculogenic activity against human HT1080 cells xenografted in chicken chorioallantoic membrane assessed as inhibition of tumor growth at 1 ug per egg, iv measured on day 14 by CAM assay; format: functional; design: scale not given: the % may be the effect or the level left
M21 [6] = assay: Cell cycle arrest in human M21 cells assessed as accumulation at S phase at 5 times IC50 after 24 hrs using propidium iodide staining by flow cytometric analysis (reference value: 30%); format: functional
[7] = Toxicity against fertilized chicken embryo assessed as mortality at 3 ug per egg, iv by CAM assay; format: organism-based, Gallus gallus; conditions: in vivo, read-out: Activity
Procedure, shortened: (§1)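 Fertilized chicken eggs incubated 10 days with automatic turning, then static. HT-1080 cells (3.5 × 10^5 cells/egg) grafted onto exposed CAM. On day 11, drug in DMSO diluted into cremophor/ethanol/PBS (6.25/6.25/87.5 v/v) excipient, DMSO below 0.5%, 100 μL injected iv into 10-12 eggs. Eggs incubated to day 17, dead embryos counted. Untreated eggs used for normalization. Two independent experiments, at least 10 eggs each.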

MCF7 = assay: Antiproliferative activity against human MCF7 cells after 48 hrs by sulforhodamine B assay; format: functional, cell-based; conditions: MCF7, 48 h
M21 [8] = assay: Antiproliferative activity against human M21 cells after 48 hrs by sulforhodamine B assay; format: functional, cell-based; conditions: M21, 48 h
HT-1080 [9] = assay: Antivasculogenic activity against human HT1080 cells xenografted in chicken chorioallantoic membrane assessed as inhibition of tumor growth at 3 ug per egg, iv measured on day 14 by CAM assay; format: functional; design: scale not given: the % may be the effect or the level left
[10] = Toxicity against fertilized chicken embryo assessed as mortality at 1 ug per egg, iv by CAM assay; format: organism-based, Gallus gallus; conditions: in vivo, read-out: Activity; procedure, shortened: as §1
DU-145 = assay: Antiproliferative activity against human DU145 cells after 48 hrs by sulforhodamine B assay; format: functional, cell-based; conditions: DU-145, 48 h
MDA-MB-231 [11] = assay: Antiproliferative activity against human MDA-MB-231 cells after 48 hrs by sulforhodamine B assay; format: functional, cell-based; conditions: MDA-MB-231, 48 h
[12] = Antiproliferative activity against mouse B16F0 cells after 48 hrs by sulforhodamine B assay; format: functional, cell-based; conditions: B16F0, 48 h
CCRF-CEM = assay: Antiproliferative activity against human CEM cells after 48 hrs by sulforhodamine B assay; format: functional, cell-based
CEM-VLB = assay: Resistant ratio of IC50 for multidrug-resistant human CEM-VLB cells to IC50 for human CEM cells; format: functional
Procedure, shortened: (§2)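 Ratio of the IC50 in the resistant line (CEM-VLB, CHO-TAX 5-6 or CHO-VV 3-2) to the IC50 in its parental line (CEM or CHO).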

K562 = assay: Antiproliferative activity against human K562 cells after 48 hrs by sulforhodamine B assay; format: functional, cell-based; conditions: K562, 48 h
[13] = Antiproliferative activity against multidrug-resistant human CEM/VLB cells after 48 hrs by sulforhodamine B assay; format: functional
SK-OV-3 = assay: Antiproliferative activity against human SKOV3 cells after 48 hrs by sulforhodamine B assay; format: functional, cell-based; conditions: SK-OV-3, 48 h
HT-1080 [14] = assay: Antiproliferative activity against human HT1080 cells after 48 hrs by sulforhodamine B assay; format: functional, cell-based; conditions: HT-1080, 48 h
CHO-TAX 5-6 [15] = assay: Antiproliferative activity against paclitaxel-resistant CHO-TAX 5-6 cells after 48 hrs by sulforhodamine B assay; format: functional, cell-based; conditions: Cricetulus griseus, CHO-TAX 5-6, 48 h
[16] = Antiproliferative activity against mouse P388D1 cells after 48 hrs by sulforhodamine B assay; format: functional, cell-based; conditions: P388D1, 48 h
CHO-VV 3-2 = assay: Antiproliferative activity against colchicine- and vinblastine-resistant CHO-VV 3-2 cells after 48 hrs by sulforhodamine B assay; conditions: Cricetulus griseus, CHO-VV 3-2, 48 h
CHO = assay: Antiproliferative activity against CHO cells after 48 hrs by sulforhodamine B assay; format: functional, cell-based; conditions: Cricetulus griseus
CHO-TAX 5-6 [17] = assay: Resistant ratio of IC50 for paclitaxel-resistant CHO-TAX 5-6 cells to IC50 for CHO cells; format: functional, Cricetulus griseus; procedure, shortened: as §2
L1210 = assay: Antiproliferative activity against mouse L1210 cells after 48 hrs by sulforhodamine B assay; format: functional, cell-based; conditions: L1210, 48 h

| SMILES | inhibition (MDA-MB-231 [1]) | Activity (M21 [2]) | Activity (M21 [3]) | IC50 (HT-29) | Activity (M21 [4]) | Activity (M21 [6]) | mortality [7] | IC50 (MCF7) | IC50 (M21 [8]) | Activity (HT-1080 [9]) | IC50 (DU-145) | IC50 (MDA-MB-231 [11]) | IC50 [12] | IC50 (CCRF-CEM) | Ratio IC50 (CEM-VLB) | IC50 (K562) | IC50 [13] | IC50 (SK-OV-3) | IC50 (HT-1080 [14]) | IC50 (CHO-TAX 5-6 [15]) | also measured |
| --- | --- | --- | --- | --- | --- | --- | --- | --- | --- | --- | --- | --- | --- | --- | --- | --- | --- | --- | --- | --- | --- |
| COc1ccc(/C=C\c2cc(OC)c(OC)c(OC)c2)cc1O [COMBRETASTATIN A4] | Active | Active | 98% | 61 nM | 2% | 0% | 41% | 5.6 nM | 4.3 nM | 45% |  |  |  |  |  |  |  |  |  |  | Activity (HT-1080 [5]): 48%; mortality [10]: 18% |
| COc1cc(OC)cc(OS(=O)(=O)c2ccc(N3CCNC3=O)cc2)c1 | Active | Active | 75% | 8 nM | 1% | 24% | 10% | 10 nM | 4.3 nM | 56% | 25 nM | 14 nM | 25 nM | 7.1 nM | 1.3 | 7.5 nM | 9.2 nM | 6.8 nM | 8.2 nM | 5.2 nM | IC50 [16]: 7.8 nM; IC50 (CHO-VV 3-2): 15 nM; IC50 (CHO): 7.3 nM; Ratio IC50 (CHO-TAX 5-6 [17]): 0.71; IC50 (L1210): 6.4 nM |
| Cc1ccc(C)c(OS(=O)(=O)c2ccc(N3CCNC3=O)cc2)c1 | Active | Active | 77% | 10 nM | 3% | 20% | 13% | 14 nM | 8.5 nM | Active | 57 nM | 69 nM | 49 nM | 19 nM | 1.2 | 18 nM | 23 nM | 29 nM | 24 nM | 14 nM | IC50 [16]: 19 nM; IC50 (CHO-VV 3-2): 21 nM; IC50 (CHO): 18 nM; Ratio IC50 (CHO-TAX 5-6 [17]): 0.78; IC50 (L1210): 21 nM |
| O=C1NCCN1c1ccc(S(=O)(=O)Oc2c(F)cccc2F)cc1 | Active | Active | 62% | 29 nM | 5% | 33% | 13% | 32 nM | 15 nM | Active | 170 nM | 100 nM | 91 nM | 68 nM | 1.3 | 65 nM | 87 nM | 72 nM | 65 nM | 38 nM | IC50 [16]: 76 nM; IC50 (CHO-VV 3-2): 74 nM; IC50 (CHO): 73 nM; Ratio IC50 (CHO-TAX 5-6 [17]): 0.52; IC50 (L1210): 67 nM |
